The target of series [1] is T1, ATP-dependent translocase ABCB1 (Homo sapiens, UniProt P08183). Kind of series: Inhibition of human MDR1-mediated multidrug resistant in mouse L5178Y cells at 40 uM treated 10 mins before rhodamine 123 challenge measured after 20 mins relative to control. It is filed as cell-based. In short, it runs like this:
(§1)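 Compounds in DMSO were added at room temperature to mdr1-transfected and parental L5178Y cells. After 10 min, rhodamine 123 was added, followed by 20 min at 37 °C. Cellular rhodamine fluorescence was measured and expressed as fluorescence activity ratio (FAR); FAR >1 indicates MDR reversal.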

Series [2] relates to HSC-3. Kind of series: Selectivity index, ratio of CC50 for human normal cells to CC50 for human HSC3 cells. It is filed as functional.
A further series concerns HL-60(TB). Kind of series: Cytotoxicity against human HL-60(TB) cells. Type of series: functional, cell-based. In short, it runs like this:
(§2)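 Human colon cancer and leukaemia line panel. Compounds tested from 10^-4 to 10^-8 M, and IC50 values determined.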

The nature of series [3]: Cytotoxicity against human HPLF cells after 48 hrs. Type of series: cell-based. In short, it runs like this: (§3)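 Cells were exposed to a dose range for 48 h, following a literature method. CC50 was read from the dose–response curve.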
Another series concerns MOLT-4. In words: Growth inhibition of human Molt4/C8 cells. Type of series: functional, cell-based.
Series [4] concerns HSC-3. In words: Cytotoxicity against human HSC3 cells after 48 hrs. Type of series: functional. The settings on record: HSC-3, 48 h. In outline: (§4)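 Human HSC-2, HSC-3, HSC-4 squamous carcinoma and HL-60 promyelocytic leukaemia cells incubated with compound for 48 h. CC50, the concentration killing 50% of cells, read from a dose–response curve.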
In series [5] the test system is HCT-116. In words: Cytotoxicity against human HCT116 cells. It is filed as functional, cell-based. In outline: as §2
Another series concerns HCT-15. In words: Cytotoxicity against human HCT15 cells. Type of series: functional, cell-based. In short, it runs like this: as §2
Another series relates to SW-620. In words: Cytotoxicity against human SW620 cells. Type of series: functional, cell-based. In outline:
as §2

The subject of a further series is HT-29. Kind of series: Cytotoxicity against human HT-29 cells. Type of series: functional, cell-based. In outline:
as §2

The subject of the next series is COLO 205. In words: Cytotoxicity against human COLO205 cells. It is filed as functional, cell-based. In outline:
as §2

Series [6] relates to HSC-2. In words: Selectivity index, ratio of CC50 for human normal cells to CC50 for human HSC2 cells. It is filed as functional.
For series [7], the system named is HSC-4. Kind of series: Cytotoxicity against human HSC4 cells after 48 hrs. It is filed as functional. The following applies: HSC-4, 48 h. In short, it runs like this: as §4
The subject of series [8] is HSC-3. In words: Ratio of melphalan CC50 to compound CC50 for human HSC3 cells. It is filed as functional.
The subject of series [9] is HSC-2. In words: Ratio of melphalan CC50 to compound CC50 for human HSC2 cells. It is filed as functional.
For series [10], the system named is HSC-2. In words: Cytotoxicity against human HSC2 cells after 48 hrs. It is filed as functional. The settings on record: HSC-2, 48 h. In short, it runs like this:
as §4

For a further series, the system named is CCRF-CEM. In words: Growth inhibition of human CEM cells. Type of series: functional, cell-based.
Series [11] concerns the target T1, ATP-dependent translocase ABCB1. Kind of series: Inhibition of human MDR1-mediated multidrug resistant in mouse L5178Y cells at 4 uM treated 10 mins before rhodamine 123 challenge measured after 20 mins relative to control. It is filed as cell-based. In short, it runs like this: as §1
The test system of the next series is K562. In words: Cytotoxicity against human K562 cells. It is filed as functional, cell-based. In outline:
as §2

Series [12] deals with HSC-4. Kind of series: Selectivity index, ratio of CC50 for human normal cells to CC50 for human HSC4 cells. It is filed as functional.
Series [13] concerns HL-60. Kind of series: Selectivity index, ratio of CC50 for human normal cells to CC50 for human HL60 cells. It is filed as functional.
The nature of series [14]: Cytotoxicity against human HGF cells after 48 hrs. Type of series: cell-based. In outline: as §3
The test system of a further series is HCC 2998. In words: Cytotoxicity against human HCC2998 cells. It is filed as functional, cell-based. In outline: as §2
Series [15] concerns HSC-4. Kind of series: Ratio of melphalan CC50 to compound CC50 for human HSC4 cells. Type of series: functional.
Series [16] concerns HL-60. Kind of series: Cytotoxicity against human HL60 cells after 48 hrs. It is filed as functional. The following applies: HL-60, 48 h. In outline: as §4
Another series deals with RPMI-8226. Kind of series: Cytotoxicity against human RPMI8226 cells. It is filed as functional, cell-based. In short, it runs like this: as §2
The next series concerns KM12. In words: Cytotoxicity against human KM12 cells. Type of series: functional, cell-based. In outline: as §2
In another series the test system is L1210. In words: Growth inhibition of mouse L1210 cells. Type of series: functional, cell-based.
In series [17] the test system is HCT-116. In words: Cell cycle arrest in human HCT116 cells assessed as accumulation at G2/M phase at 1 uM after 48 hrs using propidium iodide staining by flow cytometry (reference value: 4.75%). It is filed as functional.
For series [18], the system named is HCT-116. In words: Cell cycle arrest in human HCT116 cells assessed as accumulation at G0/G1 phase at 1 uM after 48 hrs using propidium iodide staining by flow cytometry (reference value: 92.07%). It is filed as functional. On the technique in general: In flow cytometry, cells or beads pass a laser one at a time.
For series [19], the system named is HL-60. In words: Induction of apoptosis in human HL60 cells assessed as formation of internucleosomal DNA fragmentation at up to 0.8 uM after 6 hrs. It is filed as functional, cell-based.
The test system of series [20] is HSC-2. Kind of series: Induction of apoptosis in human HSC2 cells assessed as increase of PARP1 cleavage at 0.4 uM after 12 hrs by Western blot analysis. Type of series: functional, cell-based. In outline: (§5)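 HSC-2 cells were treated at 0.4 µM and HL-60 cells at 0.2 µM. Cells were washed in ice-cold PBS and lysed in HEPES pH 7.4/Triton X-100 buffer with phosphatase and protease inhibitors. Lysates were run on 8% SDS-PAGE and transferred to PVDF. Blots were blocked in 5% milk and probed with anti-cleaved PARP1 and anti-β-actin, then HRP-conjugated secondary antibodies.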
(A western blot detects proteins with antibodies after separation by electrophoresis.)

Series [21] relates to HSC-2. Kind of series: Induction of apoptosis in human HSC2 cells assessed as increase of caspase-3 activation using DEVD-pnitroanilide as substrate after 6 hrs. Type of series: functional, cell-based. In outline: (§6)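 HSC-2 and HL-60 cells were exposed for up to 6 h and then lysed. Lysates were mixed with DEVD-p-nitroanilide and incubated at 37 °C for 2 h. Released p-nitroanilide was read at 405 nm.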

Series [22] relates to HCT-116. In words: Cell cycle arrest in human HCT116 cells assessed as accumulation at S phase at 1 uM after 48 hrs using propidium iodide staining by flow cytometry (reference value: 3.19%). It is filed as functional.
Series [23] deals with HL-60. In words: Induction of apoptosis in human HL60 cells assessed as increase of PARP1 cleavage at 0.2 uM after 6 hrs by Western blot analysis. It is filed as functional, cell-based. In short, it runs like this: as §5
The subject of series [24] is HL-60. Kind of series: Induction of apoptosis in human HL60 cells assessed as increase of caspase-3 activation using DEVD-pnitroanilide as substrate after 6 hrs. Type of series: functional, cell-based. In outline:
as §6

Series [25] relates to HSC-2. Kind of series: Induction of apoptosis in human HSC2 cells assessed as formation of internucleosomal DNA fragmentation at up to 0.8 uM after 6 hrs. Type of series: functional, cell-based.
The test system of series [26] is HL-60. Kind of series: Induction of apoptosis in human HL60 cells assessed as formation of internucleosomal DNA fragmentation at up to 0.8 uM after 24 hrs. Type of series: functional, cell-based.
Series [27] relates to HSC-2. Kind of series: Induction of apoptosis in human HSC2 cells assessed as formation of internucleosomal DNA fragmentation at up to 0.8 uM after 24 hrs. It is filed as functional, cell-based.
Series [28] concerns HCT-116. In words: Cell cycle arrest in human HCT116 cells assessed as accumulation at S phase at 16 uM after 48 hrs using propidium iodide staining by flow cytometry (reference value: 3.19%). It is filed as functional.
Series [29] relates to HCT-116. In words: Cell cycle arrest in human HCT116 cells assessed as accumulation at G2/M phase at 16 uM after 48 hrs using propidium iodide staining by flow cytometry (reference value: 4.75%). It is filed as functional.
In series [30] the test system is HCT-116. In words: Cell cycle arrest in human HCT116 cells assessed as accumulation at G0/G1 phase at 16 uM after 48 hrs using propidium iodide staining by flow cytometry (reference value: 92.07%). It is filed as functional.

The structures appear in SMILES notation. Active and inactive are the calls of the source. The calls are words filed in the database; no cut-off is given here.

Data on three compounds can be found in ChEMBL document CHEMBL2010770, “Dimeric 3,5-bis(benzylidene)-4-piperidones: a novel cluster of tumour-selective cytotoxins possessing multidrug-resistant properties” (Eur J Med Chem, 2012).

As a reminder, the IC50 is the concentration that gives 50% inhibition. A low value points to greater potency in that assay. By CC50 is commonly meant the concentration at which the toxic effect on the cells reaches its halfway point.

T1 sequence (P08183 whole entry): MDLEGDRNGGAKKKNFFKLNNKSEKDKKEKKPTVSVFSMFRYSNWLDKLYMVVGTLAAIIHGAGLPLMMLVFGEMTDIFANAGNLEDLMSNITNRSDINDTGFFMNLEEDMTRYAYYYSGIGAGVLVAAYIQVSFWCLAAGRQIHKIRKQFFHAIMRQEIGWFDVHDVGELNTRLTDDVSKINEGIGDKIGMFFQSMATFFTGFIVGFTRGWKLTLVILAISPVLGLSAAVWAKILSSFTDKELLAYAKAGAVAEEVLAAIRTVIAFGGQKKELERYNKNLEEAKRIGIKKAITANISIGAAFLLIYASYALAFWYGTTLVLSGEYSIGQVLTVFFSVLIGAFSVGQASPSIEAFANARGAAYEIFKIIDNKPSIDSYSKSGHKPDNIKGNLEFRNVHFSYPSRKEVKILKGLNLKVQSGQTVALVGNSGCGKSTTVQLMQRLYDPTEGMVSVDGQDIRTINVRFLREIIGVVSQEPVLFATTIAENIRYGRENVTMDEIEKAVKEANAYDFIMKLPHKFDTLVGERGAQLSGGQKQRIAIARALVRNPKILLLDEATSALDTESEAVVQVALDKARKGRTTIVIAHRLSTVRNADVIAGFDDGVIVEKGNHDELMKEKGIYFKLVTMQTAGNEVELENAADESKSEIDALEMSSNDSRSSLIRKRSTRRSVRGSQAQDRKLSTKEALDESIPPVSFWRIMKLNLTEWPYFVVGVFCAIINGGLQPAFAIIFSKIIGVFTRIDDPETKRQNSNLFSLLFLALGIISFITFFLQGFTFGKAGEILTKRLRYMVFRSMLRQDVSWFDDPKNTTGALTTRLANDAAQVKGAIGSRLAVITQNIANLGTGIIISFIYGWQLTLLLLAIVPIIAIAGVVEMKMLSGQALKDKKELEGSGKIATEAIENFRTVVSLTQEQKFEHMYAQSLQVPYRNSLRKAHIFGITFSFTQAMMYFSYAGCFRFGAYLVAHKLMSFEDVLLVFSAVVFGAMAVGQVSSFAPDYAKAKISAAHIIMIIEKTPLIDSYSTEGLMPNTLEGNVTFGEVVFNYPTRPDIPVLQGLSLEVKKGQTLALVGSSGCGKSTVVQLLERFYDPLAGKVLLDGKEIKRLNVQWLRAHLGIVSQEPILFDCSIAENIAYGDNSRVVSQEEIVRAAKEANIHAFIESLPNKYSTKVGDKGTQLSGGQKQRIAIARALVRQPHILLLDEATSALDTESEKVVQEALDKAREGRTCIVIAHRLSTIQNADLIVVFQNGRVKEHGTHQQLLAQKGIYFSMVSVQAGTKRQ

Take `O=C1/C(=C/c2ccccc2)CN(C(=O)c2ccccc2C(=O)N2C/C(=C\c3ccccc3)C(=O)/C(=C/c3ccccc3)C2)C/C1=C\c1ccccc1`: the Ratio in series [1] is reported as 51.5; in the series on HSC-3 [2], 64.7; in the series on HSC-2 [6], 189; in the series on HSC-3 [8], 329; in the series on HSC-2 [9], 335; in [11] it was 46.5. In addition, the Ratio with HSC-4 [12] turned out to be 60; in the series on HL-60 [13], 44.7; in the series on HSC-4 [15], 390. In addition, the IC50 in the series on HL-60(TB) turned out to be 210 nM; in the series with HCT-116 [5], 30 nM; in the series on HCT-15, 350 nM; with SW-620 it was 300 nM; in the series on HT-29, 170 nM; with COLO 205, 210 nM. Besides, the IC50 with K562 was found to be 210 nM; in the series with HCC 2998, 200 nM; in the series with RPMI-8226, 60 nM; with KM12, 210 nM. The results for the cytotoxic concentration (CC50) at 48 h in series [3] and in [14] were 8.5 µM and 5.7 µM, respectively. The “growth inhibition (GI)” value in the series on MOLT-4, with CCRF-CEM and in the series with L1210 was “Active” in each case. Also, the CC50 with HSC-3 [4] turned out to be 76 nM; with HSC-4 [7] it was 82 nM; in the series on HSC-2 [10] it was 26 nM; in the series with HL-60 [16] it was 110 nM.
On to `O=C1/C(=C/c2ccccc2)CN(C(=O)CC(=O)N2C/C(=C\c3ccccc3)C(=O)/C(=C/c3ccccc3)C2)C/C1=C\c1ccccc1`, for which the Ratio was determined as 53.3 in series [1]; 20 in the series on HSC-3 [2]; 18.4 with HSC-2 [6]; 35.3 in [11]; 11 with HSC-4 [12]; 20 in the series on HL-60 [13]. In addition, the Activity stood at 25.01% in the series with HCT-116 [17], 31.54% in the series on HCT-116 [18] and 43.46% with HCT-116 [22]. For the same compound, the IC50 with HL-60(TB) was determined as 290 nM; in the series with HCT-116 [5], 30 nM; in the series on HCT-15, 170 nM; in the series on SW-620 it was 50 nM; in the series with HT-29, 50 nM; in the series with COLO 205 it was 160 nM. Moreover, the IC50 with K562 was determined as 50 nM; with HCC 2998, 170 nM; in the series with RPMI-8226, 130 nM; with KM12, 130 nM. The CC50 at 48 h in series [3] is 1.3 µM; in series [14], 1.1 µM. Moreover, the “growth inhibition (GI)” value with MOLT-4, with CCRF-CEM and with L1210 was “Active” in each case. The result in the series on HL-60 [19], in the series on HSC-2 [20], in the series with HSC-2 [21], with HL-60 [23], in the series on HL-60 [24] and in the series with HL-60 [26] was Active. For the same compound, the result in the series with HSC-2 [27] was Active. Besides, the CC50 in the series on HSC-3 [4] was found to be 46 nM; with HSC-4 [7], 84 nM; in the series with HSC-2 [10], 50 nM; in the series with HL-60 [16], 46 nM. The outcome with HSC-2 [25] was inactive.
For the compound `COc1cc(/C=C/C(=O)CC(=O)/C=C/c2ccc(O)c(OC)c2)ccc1O` [CURCUMIN], the Activity with HCT-116 [28] amounted to 5.62%; in the series on HCT-116 [29], 45.42%; with HCT-116 [30], 48.97%.
